Measurements: ChEMBL document CHEMBL4346684, “Synthesis and structure-bactericidal activity relationships of non-ketolides: 9-Oxime clarithromycin 11,12-cyclic carbonate featured with three-to eight-atom-length spacers at 3-OH” (Eur J Med Chem, 2019)
Converted amounts (≈) assume the structure as drawn. The source made the active and inactive calls. No cut-off for these calls is given here.

How the values were obtained:
[1] = Ratio of telithromycin MRT to compound MRT in Sprague-Dawley rat at 20 mg/kg, po administered as single dose measured for 0.25 to 24 hrs by LC-MS/MS analysis; type: ADME, organism-based; conditions: in vivo
Streptococcus pneumoniae [2] = test: Ratio of clarithromycin MBC to compound MBC for mef-encoded erythromycin resistant Streptococcus pneumoniae PU09; type: functional
Haemophilus influenzae [3] = test: Bactericidal activity against azithromycin-susceptible Haemophilus influenzae ATCC 49247 assessed as reduction in colony formation incubated in HTM broth medium for 20 to 24 hrs followed by 24 hrs subculturing in the medium without test compound; type: functional
[4] = Tmax in Sprague-Dawley rat at 20 mg/kg, po administered as single dose measured for 0.25 to 24 hrs by LC-MS/MS analysis; type: ADME, organism-based; conditions: in vivo
Method in brief: (§1)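 Male SD rats (2-3 per compound) given a single oral 20 mg/kg dose in saline with 1% DMF/20% hydroxypropyl-β-cyclodextrin (w/v). Blood drawn at 0.25, 0.5, 1, 2, 4, 6, 8 and 24 h, centrifuged 2500 g, 5 min, 4 °C; drug quantified by LC-MS/MS. Noncompartmental parameters calculated (AUC0-t, AUCinf, CL, t1/2, MRT, Cmax, Tmax); mean ± s.d.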

Streptococcus pneumoniae [5] = test: Bactericidal activity against erythromycin-susceptible Streptococcus pneumoniae ATCC 49619 assessed as log reduction in bacterial CFU at 1XMIC incubated for 1 to 24 hrs by broth dilution method; type: functional
Method in brief: (§2)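 Samples taken at 1, 2, 4, 6, 8, 12, 24 h, diluted and plated, colonies counted after 20-24 h at 35 °C; log CFU plotted against time. Detection limit 300 CFU/mL.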

[6] = Half life in Sprague-Dawley rat at 20 mg/kg, po administered as single dose measured for 0.25 to 24 hrs by LC-MS/MS analysis; type: ADME, organism-based; conditions: in vivo; method in brief: as §1
[7] = AUC (0 to t) in Sprague-Dawley rat at 20 mg/kg, po administered as single dose measured for 0.25 to 24 hrs by LC-MS/MS analysis; type: ADME, organism-based; parameters: time 0.25-24 hr, dose 20 mg/kg, route oral; conditions: in vivo; method in brief: as §1
Streptococcus pyogenes [8] = test: Ratio of MBC to MIC for inducibly erythromycin resistant Streptococcus pyogenes 01-968 expressing i-ermA; type: functional
Streptococcus pneumoniae [9] = test: Bactericidal activity against mef-encoded erythromycin resistant Streptococcus pneumoniae PU09 assessed as reduction in colony formation incubated in CAMHB medium for 20 to 24 hrs followed by 24 hrs subculturing in the medium without test compound; type: functional
Rattus norvegicus [10] = test: Ratio of telithromycin Tmax to compound Tmax in Sprague-Dawley rat at 20 mg/kg, po administered as single dose measured for 0.25 to 24 hrs by LC-MS/MS analysis; type: ADME, organism-based; conditions: in vivo
Staphylococcus aureus [11] = test: Antimicrobial activity against constitutively erythromycin resistant and methicillin resistant Staphylococcus aureus PU20 expressing c-ermC incubated in CAMHB medium for 20 hrs by two-fold microbroth dilution method; type: functional; conditions: PU20, 20 h
Method in brief: (§3)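 Purified fresh Staphylococcus isolate at about 5×10^5 CFU/ml final in CAMHB, 35 °C for 20 h. Each run included ATCC strains and reference antibiotics as QC, plus an antibiotic-free growth control.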

[12] = Clearance in Sprague-Dawley rat at 20 mg/kg, po administered as single dose measured for 0.25 to 24 hrs by LC-MS/MS analysis; type: ADME, organism-based; conditions: in vivo; method in brief: as §1
Haemophilus influenzae [13] = test: Antimicrobial activity against azithromycin-susceptible Haemophilus influenzae ATCC 49247 incubated in HTM broth medium for 20 to 24 hrs by two-fold microbroth dilution method; type: functional
Rattus norvegicus [14] = test: Ratio of telithromycin clearance to compound clearance in Sprague-Dawley rat at 20 mg/kg, po administered as single dose measured for 0.25 to 24 hrs by LC-MS/MS analysis; type: ADME, organism-based; conditions: in vivo
Streptococcus pyogenes [15] = test: Ratio of clarithromycin MBC to compound MBC for inducibly erythromycin resistant Streptococcus pyogenes 01-968 expressing i-ermA; type: functional
Streptococcus pneumoniae [16] = test: Bactericidal activity against erythromycin-susceptible Streptococcus pneumoniae ATCC 49619 incubated at >1XMIC incubated for 1 to 24 hrs by broth dilution method; type: functional, organism-based; method in brief: as §2
[17] = Cmax in Sprague-Dawley rat at 20 mg/kg, po administered as single dose measured for 0.25 to 24 hrs by LC-MS/MS analysis; type: ADME, organism-based; parameters: dose 20 mg/kg, route oral; conditions: in vivo; method in brief: as §1
[18] = AUCinfinity in Sprague-Dawley rat at 20 mg/kg, po administered as single dose measured for 0.25 to 24 hrs by LC-MS/MS analysis; type: ADME, organism-based; parameters: dose 20 mg/kg, time infinity, route oral; conditions: in vivo; method in brief: as §1
Streptococcus pneumoniae [19] = test: Bactericidal activity against erythromycin-susceptible Streptococcus pneumoniae ATCC 49619 assessed as reduction in colony formation incubated in CAMHB medium for 20 to 24 hrs followed by 24 hrs subculturing in the medium without test compound; type: functional
Streptococcus pneumoniae [20] = test: Antimicrobial activity against mef-encoded erythromycin resistant Streptococcus pneumoniae PU09 incubated in CAMHB medium for 20 to 24 hrs by two-fold microbroth dilution method; type: functional
Staphylococcus aureus [21] = test: Ratio of MBC to MIC for inducibly erythromycin-resistant and methicillin resistant Staphylococcus aureus PU32 expressing i-ermA; type: functional
Streptococcus pneumoniae [22] = test: Ratio of MBC to MIC for mef-encoded erythromycin resistant Streptococcus pneumoniae PU09; type: functional
Streptococcus pyogenes [23] = test: Antimicrobial activity against inducibly erythromycin resistant Streptococcus pyogenes 01-968 expressing i-ermA incubated in CAMHB medium for 20 to 24 hrs by two-fold microbroth dilution method; type: functional
Streptococcus pyogenes [24] = test: Bactericidal activity against inducibly erythromycin resistant Streptococcus pyogenes 01-968 expressing i-ermA at 1 to 16XMIC incubated for 12 hrs by broth dilution method; type: functional, organism-based
Method in brief: (§4)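 Samples were taken at 1, 2, 4, 6, 8, 12 and 24 h, diluted and subcultured at 35 °C for 20–24 h. Colonies were counted and log CFU plotted against time; detection limit 300 CFU/mL.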

Streptococcus pyogenes [25] = test: Bactericidal activity against inducibly erythromycin resistant Streptococcus pyogenes 01-968 expressing i-ermA assessed as log reduction in bacterial CFU at 1 to 16XMIC incubated for 24 hrs by broth dilution method; type: functional; method in brief: as §4
Streptococcus pyogenes [26] = test: Bactericidal activity against inducibly erythromycin resistant Streptococcus pyogenes 01-968 expressing i-ermA assessed as reduction in colony formation incubated in CAMHB medium for 20 to 24 hrs followed by 24 hrs subculturing in the medium without test compound; type: functional
Rattus norvegicus [27] = test: Ratio of telithromycin AUC to compound AUC in Sprague-Dawley rat at 20 mg/kg, po administered as single dose measured for 0.25 to 24 hrs by LC-MS/MS analysis; type: ADME, organism-based; conditions: in vivo
Haemophilus influenzae [28] = test: Ratio of MBC to MIC for azithromycin-susceptible Haemophilus influenzae ATCC 49247; type: functional
Cytochrome P450 3A4 = Cytochrome P450 3A4 (Homo sapiens, UniProt P08684); test: Inhibition of CYP3A4 in human liver microsomes using midazolam as substrate incubated for 10 mins after substrate addition by HPLC analysis; type: ADME
Method in brief: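 Human liver microsome CYP3A4 (0.03 mg/mL final), midazolam 5.00 μM final, 0.1 M potassium phosphate pH 7.4 with MgCl2, preincubated 37 °C 5 min. Test compound 0-25.00 μM (ketoconazole 0-0.25 μM as reference) and NADPH 1.5 mM final added; 10 min at 37 °C. Metabolite/internal-standard peak-area ratio measured by UPLC-MS/MS; IC50 fitted.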

Streptococcus pneumoniae [29] = test: Ratio of MBC to MIC for erythromycin-susceptible Streptococcus pneumoniae ATCC 49619; type: functional
Rattus norvegicus [30] = test: Ratio of telithromycin Cmax to compound Cmax in Sprague-Dawley rat at 20 mg/kg, po administered as single dose measured for 0.25 to 24 hrs by LC-MS/MS analysis; type: ADME, organism-based; conditions: in vivo
Rattus norvegicus [31] = test: Ratio of telithromycin half life to compound half life in Sprague-Dawley rat at 20 mg/kg, po administered as single dose measured for 0.25 to 24 hrs by LC-MS/MS analysis; type: ADME, organism-based; conditions: in vivo
[32] = MRT in Sprague-Dawley rat at 20 mg/kg, po administered as single dose measured for 0.25 to 24 hrs by LC-MS/MS analysis; type: ADME, organism-based; conditions: in vivo; method in brief: as §1
Staphylococcus aureus [33] = test: Antimicrobial activity against inducibly erythromycin-resistant and methicillin resistant Staphylococcus aureus PU32 expressing i-ermA incubated in CAMHB medium for 20 hrs by two-fold microbroth dilution method; type: functional; conditions: PU32, 20 h; method in brief: as §3
Staphylococcus aureus [34] = test: Bactericidal activity against inducibly erythromycin-resistant and methicillin resistant Staphylococcus aureus PU32 expressing i-ermA assessed as reduction in colony formation incubated in CAMHB medium for 20 hrs followed by 24 hrs subculturing in the medium without test compound; type: functional
Streptococcus pneumoniae [35] = test: Bactericidal activity against mef-encoded erythromycin resistant Streptococcus pneumoniae PU09 at 1 to 16xMIC incubated for 1 to 24 hrs by broth dilution method; type: functional, organism-based; method in brief: as §4
Staphylococcus aureus [36] = test: Ratio of clarithromycin MBC to compound MBC for inducibly erythromycin-resistant and methicillin resistant Staphylococcus aureus PU32 expressing i-ermA; type: functional
Streptococcus pneumoniae [37] = test: Antimicrobial activity against erythromycin-susceptible Streptococcus pneumoniae ATCC 49619 incubated in CAMHB medium for 20 to 24 hrs by two-fold microbroth dilution method; type: functional

Chain of Cytochrome P450 3A4 (P08684 whole entry): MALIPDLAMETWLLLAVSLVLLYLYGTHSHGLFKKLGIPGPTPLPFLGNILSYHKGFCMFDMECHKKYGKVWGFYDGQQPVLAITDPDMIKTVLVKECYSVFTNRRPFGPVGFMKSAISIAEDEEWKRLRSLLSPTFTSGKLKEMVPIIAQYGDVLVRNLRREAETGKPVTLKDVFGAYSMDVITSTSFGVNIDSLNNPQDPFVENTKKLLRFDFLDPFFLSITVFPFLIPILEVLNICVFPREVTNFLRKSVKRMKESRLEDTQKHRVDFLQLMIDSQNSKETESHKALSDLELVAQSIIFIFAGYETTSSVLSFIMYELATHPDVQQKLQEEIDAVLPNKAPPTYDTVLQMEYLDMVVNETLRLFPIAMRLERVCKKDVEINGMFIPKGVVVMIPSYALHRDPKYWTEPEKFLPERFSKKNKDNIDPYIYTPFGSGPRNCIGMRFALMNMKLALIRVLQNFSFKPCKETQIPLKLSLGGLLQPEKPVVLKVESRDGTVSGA

SMILES: CC[C@H]1OC(=O)[C@H](C)[C@@H](OC(=O)NCCCc2cccnc2)[C@H](C)[C@@H](O[C@@H]2O[C@H](C)C[C@H](N(C)C)[C@H]2O)[C@](C)(OC)C[C@@H](C)/C(=N\OC)[C@H](C)[C@H]2OC(=O)O[C@@]21C
- Ratio [1]: 1.4
- Ratio (Streptococcus pneumoniae [2]): 32
- MBC (Haemophilus influenzae [3]): 128 µg/mL (≈ 159 µM)
- Tmax [4]: 0.833 h
- Activity (Streptococcus pneumoniae [5]): 2 log10CFU
- half-life [6]: 2.94 h
- AUC(0-t) [7]: 6730 ng·h/mL
- Ratio (Streptococcus pyogenes [8]): 8
- MBC (Streptococcus pneumoniae [9]): 0.5 µg/mL (≈ 0.62 µM)
- Ratio (Rattus norvegicus [10]): 0.4
- MIC (Staphylococcus aureus [11]): > 256 µg/mL
- CL/F [12]: 50.6 mL/min/kg
- MIC (Haemophilus influenzae [13]): 64 µg/mL (≈ 79.3 µM)
- Ratio (Rattus norvegicus [14]): 7
- Ratio (Streptococcus pyogenes [15]): 32
- Activity (Streptococcus pneumoniae [16]): Active
- Cmax [17]: 1030 ng/mL
- AUC(0-inf) [18]: 6760 ng·h/mL
- MBC (Streptococcus pneumoniae [19]): 0.125 µg/mL (≈ 0.155 µM)
- MIC (Streptococcus pneumoniae [20]): 0.5 µg/mL (≈ 0.62 µM)
- Ratio (Staphylococcus aureus [21]): 2
- Ratio (Streptococcus pneumoniae [22]): 1
- MIC (Streptococcus pyogenes [23]): 0.25 µg/mL (≈ 0.31 µM)
- Activity (Streptococcus pyogenes [24]): Active
- Activity (Streptococcus pyogenes [25]): <=3 log10CFU
- MBC (Streptococcus pyogenes [26]): 2 µg/mL (≈ 2.48 µM)
- Ratio (Rattus norvegicus [27]): 7
- Ratio (Haemophilus influenzae [28]): 2
- IC50 (Cytochrome P450 3A4): 2500 nM
- Ratio (Streptococcus pneumoniae [29]): 2
- Ratio (Rattus norvegicus [30]): 5
- Ratio (Rattus norvegicus [31]): 2.4
- MRT [32]: 4.53 h
- MIC (Staphylococcus aureus [33]): 8 µg/mL (≈ 9.91 µM)
- MBC (Staphylococcus aureus [34]): 16 µg/mL (≈ 19.8 µM)
- Activity (Streptococcus pneumoniae [35]): Active
- Ratio (Staphylococcus aureus [36]): 32
- MIC (Streptococcus pneumoniae [37]): 0.06 µg/mL (≈ 0.0743 µM)
